Source: PubChem BioAssay
A selection: hits, their analogues and other compounds. The true share with any hit is near 4.7%.
MC4R antag cAMP: MC4R antagonists of cAMP signaling, primary screen, cell-based, TR-FRET, antagonist arm of biased-ligand search; actives 0.48% (n = 360,000); inhibition, % at 6.5 µM; MC4R-expressing cells, MTII-stimulated cAMP, LANCE TR-FRET; Melanocortin receptor 4 (Homo sapiens), P32245;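 active means inhibition above its plate's cutoff, the mean of tested wells on that plate plus 3 SD, cut at about 29% in these data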
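Material: human MC4R-expressing U2OS cells. Probe or stimulus: Melanotan II challenge. Dosing: 6.5 µM single dose. Times: 30-min compound, 1-h challenge, 1-h detection, room temperature. Technique: TR-FRET with Eu-cAMP and labeled anti-cAMP, 671 nm. Replication: singlicate.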
AHR act: AHR activators, primary screen, cell-based, luminescence, luciferase reporter, human | AHR-responsive luciferase reporter cells | actives 2.5% (n = 320,000) | AID 2796, 2010 | activation, % at 5 µM | Aryl hydrocarbon receptor (Homo sapiens), P35869; in the data active means activation above about 47%
MC4R ag barr: MC4R agonists recruiting beta-arrestin, primary screen, cell-based, luminescence, agonist arm of biased-ligand search; Melanocortin receptor 4 (Homo sapiens), P32245; activation, % at 8.9 µM; U2OS MC4R beta-arrestin complementation; percent of melanotan II response, DMSO zero; actives 0.98% (n = 360,000);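 active means activation above a per-plate cutoff, the mean activation of sample wells on that plate plus 3 SD, cut at about 8% in these data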
HTR2A ag: mouse Htr2a agonists via beta-arrestin recruitment, primary screen, cell-based, luminescence | 5-hydroxytryptamine receptor 2A (Mus musculus), P35363 | CHO-K1 mHTR2A beta-arrestin complementation; percent of 30 µM serotonin response | activation, % at 7.6 µM | actives 0.66% (n = 360,000) | AID 624169, 2012;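 active means activation above a run cutoff, the mean activation of all tested compounds plus 3 SD, cut at about 14% in these data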
Target sequence (P35363 whole entry, looked up): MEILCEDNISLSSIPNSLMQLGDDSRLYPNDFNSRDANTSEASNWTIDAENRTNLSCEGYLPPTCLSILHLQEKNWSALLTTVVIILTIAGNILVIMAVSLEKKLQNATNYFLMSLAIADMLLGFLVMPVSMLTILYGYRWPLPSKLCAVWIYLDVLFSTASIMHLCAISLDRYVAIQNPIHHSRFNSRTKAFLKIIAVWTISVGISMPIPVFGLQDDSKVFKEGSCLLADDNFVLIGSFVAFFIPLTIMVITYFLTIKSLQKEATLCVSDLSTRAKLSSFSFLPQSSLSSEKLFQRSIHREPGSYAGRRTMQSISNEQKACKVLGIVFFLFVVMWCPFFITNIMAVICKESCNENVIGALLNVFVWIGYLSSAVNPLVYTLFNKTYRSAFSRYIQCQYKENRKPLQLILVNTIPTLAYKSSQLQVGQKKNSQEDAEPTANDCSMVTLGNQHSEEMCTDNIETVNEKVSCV
FXN GAA850 act: FXN promoter activators, primary screen, cell-based, luciferase luminescence, HEK293 lucGAA850; HEK293 lucGAA850 FXN promoter luciferase reporter, 24 h; percent of 10 µM SAHA response; activation, % at 6 µM; actives 0.56% (n = 360,000);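 active means activation above the average of all compounds screened plus 3 SD, cutoff fixed separately per campaign, cut at about 7.5% in these data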
cAMP nonselect: nonselective cAMP signaling inhibitors, parental cells, counter-screen for MC4R biased antagonist project, cell-based, TR-FRET, U2OS, forskolin, triplicate; shares compounds with MC4R antag cAMP; LANCE TR-FRET; inhibition, % at 6.5 µM; actives 26% (n = 1,600);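 active means mean inhibition over triplicates above the low-control well mean plus 3 SD, set per campaign, cut at about 13% in these data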;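 further: signal is single emission at 671 nm which falls as cellular cAMP rises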
MC4R antag conf: MC4R cAMP antagonists, retest, confirmation, cell-based, TR-FRET. shares compounds with MC4R antag cAMP. MC4R-expressing cells, MTII-stimulated cAMP. inhibition, % at 6.5 µM. actives 27% (n = 1,600). AID 602195, 2012; in the data active means inhibition above about 29%
Large screens that a line does not name were inactive (follow-up assays come after a bar, where shown).

Cc1cc2oc(C(=O)N(Cc3ccccc3)C3CCS(=O)(=O)C3)cc(=O)c2cc1Cl (stereo not given)	MC4R antag cAMP 30 | cAMP nonselect inactive | MC4R antag conf inactive
CCC(Sc1nc2n[nH]c(C)c2c(=N)n1-c1ccc(C)c(Cl)c1)C(=O)N1CCOCC1 (stereo not given)	MC4R antag cAMP 29 | cAMP nonselect inactive | MC4R antag conf 35
Cc1cccc(CS(=O)(=O)c2ncc(Cl)c(C(=O)Nc3c(C)cccc3C)n2)c1	none
COC(=O)c1c(NC(=O)COC(=O)c2ccc(O)cc2)sc2c1CCCCC2	MC4R antag cAMP 30 | cAMP nonselect inactive | MC4R antag conf inactive
Cc1ccc(C)c(OCCC(=O)OCC(=O)N2CCN(S(=O)(=O)c3ccc(Cl)cc3)CC2)c1	none
CCCc1nnc(NC(=O)c2nc(S(=O)(=O)Cc3cccc(C)c3)ncc2Cl)s1	MC4R antag cAMP 38 | cAMP nonselect 25 | MC4R antag conf 47
COC(=O)[C@@]1(Cc2ccc(OC)cc2)[C@H]2c3cc(C(=O)N4CCCC4)n(CCc4ccc(OC)c(Br)c4)c3C[C@H]2CN1C(=O)c1ccccc1	none (no result: MC4R antag cAMP, AHR act, MC4R ag barr, FXN GAA850 act)
CCOC(=O)CSc1nc2c(sc(=S)n2-c2ccc(CC)cc2)c(=O)[nH]1	MC4R antag cAMP 31 | cAMP nonselect inactive | MC4R antag conf inactive
Cc1cc(S(=O)(=O)c2ccc(Cl)cc2)nc(S(=O)(=O)c2ccc(Cl)cc2)c1C#N	MC4R antag cAMP 39 (no result: AHR act) | cAMP nonselect 29 | MC4R antag conf inactive
COc1ccc(Br)cc1C(=O)Nc1ccc(NC(=O)c2ccco2)cc1	none
Cc1ccccc1Cn1ccc(NC(=O)CCSc2nc(-c3ccco3)cc(C(F)(F)F)n2)n1	none
CS(=O)(=O)c1ccc(C(=O)OCC(=O)N(CCc2ccccc2)Cc2ccccc2)cc1	none
CC(C)Cc1nc2oc3c(Cl)ncnc3c2c2c1CCC2	MC4R antag cAMP 60 | cAMP nonselect inactive | MC4R antag conf 43
O=C(CCNC(=O)c1ccccc1Cl)Nc1ccc2c(c1)OCCO2	none (no result: AHR act)
CCCCN(Cc1ccco1)C(=O)C1CCCN(c2ncnc3c2nc2n3CCCCC2)C1 (stereo not given)	MC4R antag cAMP 32 | cAMP nonselect inactive | MC4R antag conf inactive
Cc1ccc(NC(=O)CCNCc2ccco2)cc1S(=O)(=O)N(C)C	none
CCOC(=O)c1cc2c(c(-c3ccccc3)n1)[C@H](CCO)N(S(=O)(=O)C(C)(C)C)C2	none (no result: AHR act)
COC(=O)c1ccc2c(=O)n(CCN3CCOCC3)c(SCC(=O)C(C)(C)C)nc2c1	none
CC1C/C(=C/c2ccncc2)C(=O)/C(=C/c2ccncc2)C1 (stereo not given)	MC4R antag cAMP 31 | cAMP nonselect 29 | MC4R antag conf 30
C=CC[C@@H](Cc1ccc(F)cc1)C(=O)OC[C@@H]1CCCN1C(=O)[C@@H](CC=C)CC(=O)NCCO	none
Cc1cc(/C=C2/NC(=O)N(Cc3ccccc3F)C2=O)c(C)n1C	MC4R antag cAMP 35, AHR act 76 | cAMP nonselect inactive | MC4R antag conf inactive
O=C(NNc1c2ccccc2nc2ccccc12)c1ccc(Cl)cc1	MC4R antag cAMP 33 | cAMP nonselect inactive | MC4R antag conf inactive
O=C(/C=C/c1ccc2c(c1)OCCCO2)c1ccccc1O	none
CCCCC(CC)CN=C(N)NC(N)=NCCCCCCN=C(N)NC(N)=NCC(CC)CCCC (stereo not given)	MC4R antag cAMP 69, HTR2A ag 15 | cAMP nonselect 55 | MC4R antag conf 90
C=CCn1c(Sc2ncc([N+](=O)[O-])s2)n[nH]c1=O	MC4R antag cAMP 43 | cAMP nonselect 30 | MC4R antag conf 31
O=C(Nc1ccc(F)cc1)c1cccnc1N1CCCCC1	none
CCN1CCN(C(=O)c2cc(S(=O)(=O)Nc3ccc(S(C)(=O)=O)cc3)ccc2Cl)CC1	MC4R antag cAMP 30 | cAMP nonselect inactive | MC4R antag conf inactive
O=C(Nc1cccc(Cl)c1N1CCOCC1)c1cc([N+](=O)[O-])ccc1N1CCOCC1	none
Cc1ccc(CNC(=O)COC(=O)Cn2nc(C)c([N+](=O)[O-])c2C)cc1	MC4R antag cAMP 46 | cAMP nonselect inactive | MC4R antag conf 31
COc1ccc(-c2cc(C(=O)N3CCCCCC3)c3ccccc3n2)cc1	none (no result: AHR act)
Cn1cc(CN2C[C@H]3CC[C@H]2C3)c(-c2ccccc2F)n1	MC4R antag cAMP 29 | cAMP nonselect inactive | MC4R antag conf inactive
O=c1[nH]cnc2c1sc1nc(-c3ccccc3)c3c(c12)CCCC3	none
CC(=O)Oc1c(C(C)C)cc(N(C(C)=O)c2ccccc2)cc1C(C)C	MC4R antag cAMP 33 | cAMP nonselect inactive | MC4R antag conf inactive
COc1ccc(NC(=O)/C(Cl)=C(/Cl)S(=O)(=O)Cc2ccc(C)cc2)cn1	MC4R antag cAMP 40 (no result: AHR act) | cAMP nonselect 38 | MC4R antag conf 37
Cn1c(C2CCCCC2)nc2c1c(=O)[nH]c(=O)n2Cc1ccccc1	MC4R antag cAMP 34 | cAMP nonselect inactive | MC4R antag conf inactive
CC1CCCN(c2ccc(C(=O)NCc3cccs3)cn2)C1 (stereo not given)	none
Cc1[nH]c(=O)[nH]c(=O)c1S(=O)(=O)Nc1cccc([N+](=O)[O-])c1C	MC4R antag cAMP 30 (no result: AHR act) | cAMP nonselect inactive | MC4R antag conf inactive
O=C(NCCCc1ccccc1)c1cccc(NC(=O)C2CCCCC2)c1	none (no result: AHR act)
COc1ccc(NC(=O)Cc2ccc(Cl)c(Cl)c2)cn1	none
C/C(=N/NC(=O)c1cccs1)c1ccc(NC(=O)COc2ccc(Cl)cc2Cl)cc1	none
OC[C@@H]1CN(Cc2ccc(F)cc2)C[C@H](n2cnc3c(N4CCCC4)ncnc32)O1	none (no result: AHR act)
Cn1c(OCC2CCCO2)nc2cc(-c3ccccc3)sc2c1=O (stereo not given)	none (no result: AHR act)
CCOc1ccc(N2CC(C(=O)NNC(=O)c3ccc(Br)cc3)CC2=O)cc1 (stereo not given)	none
